This is an account of results in ChEMBL document CHEMBL1250419, “An integrative in silico methodology for the identification of modulators of macrophage migration inhibitory factor (MIF) tautomerase activity” (Bioorg Med Chem, 2010).

Usually IC50 stands for the concentration at which inhibition is half-maximal. By inhibition is commonly meant the relative decrease from the control value, in per cent. A higher inhibition goes with a response far below the control.

The target of assay [1] is T1, Macrophage migration inhibitory factor (Homo sapiens, UniProt P14174).
T1 sequence (P14174 whole entry): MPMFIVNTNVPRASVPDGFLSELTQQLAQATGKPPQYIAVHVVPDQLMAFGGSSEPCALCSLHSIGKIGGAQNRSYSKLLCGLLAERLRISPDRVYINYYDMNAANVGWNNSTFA
Kind of assay: Inhibition of human MIF tautomerase activity. In a few lines:
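Wild-type human MIF (500 nM final) preincubated with compound for 2 h at room temperature over 24 nM–50 μM or 98–200 μM. Buffer: 50 mM potassium phosphate, 0.5 mM EDTA, pH 6, no detergent. Reaction started with 533 μM freshly made D-dopachrome methyl ester; end-point absorbance at 475 nm after 2 min. Triplicate runs; IC50 by nonlinear regression.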

In assay [2] the target is T1, Macrophage migration inhibitory factor. Kind of assay: Inhibition of human MIF tautomerase activity in presence of Triton X-100 as detergent. In a few lines:
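Counter-screen for aggregation-based inhibition, with 0.1% v/v Triton X-100 in both buffer and enzyme stock. Wild-type human MIF (500 nM) preincubated with compound for 2 h at room temperature in 50 mM potassium phosphate, 0.5 mM EDTA, pH 6. 533 μM D-dopachrome methyl ester added; 475 nm end-point read at 2 min. IC50 by nonlinear regression.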

The target of assay [3] is T2, Macrophage migration inhibitory factor (Homo sapiens) (UniProt P14174).
T2 sequence (whole entry): T1 sequence (P14174 whole entry)
Kind of assay: Inhibition of human MIF tautomerase activity at 200 uM. In a few lines:
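Wild-type human MIF (500 nM) preincubated with compound at 200 μM for 2 h at room temperature in 50 mM potassium phosphate, 0.5 mM EDTA, pH 6. Reaction started with 533 μM fresh D-dopachrome methyl ester. Percent inhibition taken from absorbance at 475 nm 2 min after substrate addition.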

Take `O=C(c1ccccc1)c1cc2ccc(O)cc2oc1=O`: the IC50 in assay [1] worked out at 64.2 µM.

For the compound `CCCCOC(=O)Sc1nc2ccccc2o1`, the IC50 in assay [1] was found to be 0.08 µM; in assay [2] it was 0.15 µM.

Turning to `O=C(Oc1ccc(-c2ccccc2)nn1)c1cccs1`, the IC50 in assay [1] and in assay [2] was 0.05 µM in each case.

`O=[N+]([O-])c1ccc(NCc2ccco2)c2nonc12` showed an IC50 in assay [1] of 60.4 µM.

As to `O=C(NOC(=O)c1ccccc1Br)c1ccc(Cl)cc1`, the IC50 in assay [1] came out at 2.8 µM; in assay [2], 4.2 µM.

`Cc1ccc(C(=O)/C=C/Nc2ccc(F)cc2F)o1` came in with an IC50 in assay [1] of 57.5 µM.

As for `CC(=O)c1cc2ccc(O)cc2oc1=O`, the IC50 stood at 45.2 µM in assay [1] and 103 µM in assay [2].

`COc1ccccc1C(=O)n1nnc2ccccc21`: the IC50 turned out to be 6.9 µM in assay [1] and 12.2 µM in assay [2].

Consider `CCOC(=O)/C(C#N)=C/c1ccc(O)cc1O`, for which the IC50 in assay [1] came out at 62.1 µM; in assay [2], 110 µM.

On to `S=C(Nc1ccccc1)Nc1nncs1`, for which the values for the IC50 in assay [1] and in assay [2] were 0.3 µM and 0.42 µM, respectively.

For `c1ccc(NCn2nnc3ccccc32)nc1`, the inhibition in assay [3] is 69%.

Regarding `COC(=O)CSc1nnc(-c2cccs2)n1C`, the IC50 in assay [1] is 18.6 µM; in assay [2], 28.4 µM.

As to `O=[N+]([O-])c1cc(S(=O)(=O)C(F)(F)F)ccc1Sc1nnc(S)s1`, in assay [1], the IC50 was 9.5 µM.

In the case of `O=Nc1c(-c2ccccc2)cc2ccccn12`, the 50% inhibitory concentration (IC50) in assay [1] came to 121 µM.

Regarding `S=C(Nc1ccccn1)Nc1ccccc1Cl`, the figures for the IC50 in assay [1] and in assay [2] were 1.04 µM and 1.01 µM, respectively.
